# Values joined by “and” are separate entries in the source; they are usually repeats but may differ in a detail not shown here. Equal entries are not always repeated.
# Key:
# Assay type in all cases: in vivo, human
# [1] = tested on: symmetrical dimethylarginine (SDMA) in bone marrow biopsies; assay: SDMA in bone marrow biopsies by immunohistochemistry; conditions: for Mean percentage decrease in SDMA in bone marrow biopsies: after 29 days of treatment
# Outline: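 Adults with relapsed/refractory MDS, CMML or secondary AML took the test compound orally once daily (400 or 300 mg) with water only, every day of 28-day cycles. Bone marrow biopsies were taken predose and 29 days after treatment began, formalin-fixed and paraffin-embedded. SDMA loss was assessed by immunohistochemistry.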
# [2] = Plasma pharmacokinetics of GSK3326595
# [3] = tested on: patients with relapsed and/or refractory MDS, CMML, or AML; assay: Safety: adverse events, dose-limiting toxicities and deaths
# Outline: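 Open-label, multicenter part 1 in adults with relapsed/refractory MDS, CMML or secondary AML. The 300 mg dose-expansion cohort took the test compound orally once daily with water only, at about the same time (±4 h), on every day of 28-day cycles. Deaths were split into ⩽30 days or >30 days after the last dose. The analysis covered all patients given at least one dose.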
structure (smiles),measurement,setting,value
CC(=O)N1CCC(Nc2cc(C(=O)NC[C@H](O)CN3CCc4ccccc4C3)ncn2)CC1 [GSK3326595],Mean percentage decrease in SDMA in bone marrow biopsies,"[1]; 300-mg cohort, 7 patients",84.63%
same,Mean percentage decrease in SDMA in bone marrow biopsies,"[1]; 400-mg cohort, 4 patients",85.75%
same,Maximum observed decrease in tumor SDMA,"[1]; day 29, 300-mg cohort",97.8%
same,Maximum observed decrease in tumor SDMA,"[1]; day 29, 400-mg cohort",100%
same,Dose proportionality of exposure,[2]; 300 and 400 mg,dose-proportional
same,half-life,"[2]; human, plasma, po, 400 mg",4 to 6 h
same,Tmax,"[2]; human, plasma, po, 400 mg, Tmax, 300 and 400 mg once daily",~2 h
same,Died (during the study),"[3]; 300 mg, n = 17",14 (82%) n (%)
same,GSK3326595-related TEAE: AE leading to study treatment withdrawn,"[3]; 300 mg, n = 17",2 (12) n (%)
same,GSK3326595-related TEAE: Anemia,"[3]; 300 mg, n = 17",2 (12) n (%)
same,GSK3326595-related TEAE: Any SAE,"[3]; 300 mg, n = 17",3 (18) n (%)
same,GSK3326595-related TEAE: Any TEAEs,"[3]; 300 mg, n = 17",13 (76) n (%)
same,GSK3326595-related TEAE: Any grade 3/4 TEAE,"[3]; 300 mg, n = 17",8 (47%) n (%) and 8 (47) n (%)
same,GSK3326595-related TEAE: Decreased appetite,"[3]; 300 mg, n = 17",3 (18) n (%)
same,GSK3326595-related TEAE: Decreased platelet count,"[3]; 300 mg, n = 17",5 (29) n (%)
same,GSK3326595-related TEAE: Dysgeusia,"[3]; 300 mg, n = 17",4 (24) n (%)
same,GSK3326595-related TEAE: Fatal SAE,"[3]; 300 mg, n = 17",1 (6) n (%)
same,GSK3326595-related TEAE: Fatigue,"[3]; 300 mg, n = 17",2 (12) n (%)
same,GSK3326595-related TEAE: Nausea,"[3]; 300 mg, n = 17",4 (24) n (%)
same,GSK3326595-related TEAE: Neutrophil count decreased,"[3]; 300 mg, n = 17",2 (12) n (%)
same,GSK3326595-related TEAE: Thrombocytopenia,"[3]; 300 mg, n = 17",2 (12) n (%)
same,TEAE: AE leading to dose interruption,"[3]; 300 mg, n = 17",10 (59) n (%)
same,TEAE: AE leading to dose reduction,"[3]; 300 mg, n = 17",1 (6) n (%)
same,TEAE: AE leading to study treatment withdrawn,"[3]; 300 mg, n = 17",3 (18) n (%)
same,TEAE: Anemia,"[3]; 300 mg, n = 17",7 (41) n (%)
same,TEAE: Any AE,"[3]; 300 mg, n = 17",17 (100) n (%)
same,TEAE: Any SAE,"[3]; 300 mg, n = 17",12 (71) n (%)
same,TEAE: Decreased appetite,"[3]; 300 mg, n = 17",4 (24) n (%)
same,TEAE: Decreased platelet count,"[3]; 300 mg, n = 17",8 (47) n (%)
same,TEAE: Diarrhea,"[3]; 300 mg, n = 17",7 (41) n (%)
same,TEAE: Dysgeusia,"[3]; 300 mg, n = 17",7 (41) n (%)
same,TEAE: Dyspnea,"[3]; 300 mg, n = 17",6 (35) n (%)
same,TEAE: Fatal SAE,"[3]; 300 mg, n = 17",5 (29%) n (%) and 5 (29) n (%)
same,TEAE: Fatigue,"[3]; 300 mg, n = 17",6 (35) n (%)
same,TEAE: Nausea,"[3]; 300 mg, n = 17",5 (29) n (%)
same,Died (during the study),"[3]; 400 mg, n = 13",11 (85%) n (%)
same,GSK3326595-related TEAE: AE leading to study treatment withdrawn,"[3]; 400 mg, n = 13",0 n (%)
same,GSK3326595-related TEAE: Anemia,"[3]; 400 mg, n = 13",1 (8) n (%)
same,GSK3326595-related TEAE: Any SAE,"[3]; 400 mg, n = 13",3 (23) n (%)
same,GSK3326595-related TEAE: Any TEAEs,"[3]; 400 mg, n = 13",9 (69) n (%)
same,GSK3326595-related TEAE: Any grade 3/4 TEAE,"[3]; 400 mg, n = 13",5 (38%) n (%) and 5 (38) n (%)
same,GSK3326595-related TEAE: Decreased appetite,"[3]; 400 mg, n = 13",1 (8) n (%)
same,GSK3326595-related TEAE: Decreased platelet count,"[3]; 400 mg, n = 13",3 (23) n (%)
same,GSK3326595-related TEAE: Dysgeusia,"[3]; 400 mg, n = 13",3 (23) n (%)
same,GSK3326595-related TEAE: Fatal SAE,"[3]; 400 mg, n = 13",0 n (%)
same,GSK3326595-related TEAE: Fatigue,"[3]; 400 mg, n = 13",4 (31) n (%)
same,GSK3326595-related TEAE: Nausea,"[3]; 400 mg, n = 13",2 (15) n (%)
same,GSK3326595-related TEAE: Neutrophil count decreased,"[3]; 400 mg, n = 13",2 (15) n (%)
same,GSK3326595-related TEAE: Thrombocytopenia,"[3]; 400 mg, n = 13",1 (8) n (%)
same,TEAE: AE leading to dose interruption,"[3]; 400 mg, n = 13",10 (77) n (%)
same,TEAE: AE leading to dose reduction,"[3]; 400 mg, n = 13",5 (38) n (%)
same,TEAE: AE leading to study treatment withdrawn,"[3]; 400 mg, n = 13",4 (31) n (%)
same,TEAE: Anemia,"[3]; 400 mg, n = 13",3 (23) n (%)
same,TEAE: Any AE,"[3]; 400 mg, n = 13",13 (100) n (%)
same,TEAE: Any SAE,"[3]; 400 mg, n = 13",11 (85) n (%)
same,TEAE: Decreased appetite,"[3]; 400 mg, n = 13",5 (38) n (%)
same,TEAE: Decreased platelet count,"[3]; 400 mg, n = 13",4 (31) n (%)
same,TEAE: Diarrhea,"[3]; 400 mg, n = 13",6 (46) n (%)
same,TEAE: Dysgeusia,"[3]; 400 mg, n = 13",3 (23) n (%)
same,TEAE: Dyspnea,"[3]; 400 mg, n = 13",5 (38) n (%)
same,TEAE: Fatal SAE,"[3]; 400 mg, n = 13",9 (69%) n (%) and 9 (69) n (%)
same,TEAE: Fatigue,"[3]; 400 mg, n = 13",7 (54) n (%)
same,TEAE: Nausea,"[3]; 400 mg, n = 13",4 (31) n (%)
same,Deaths >30 days from last dose of study treatment (number),[3]; 300-mg cohort,6
same,Deaths ⩽30 days from last dose of study treatment (number),[3]; 300-mg cohort,8
same,Deaths >30 days from last dose of study treatment (number),[3]; 400-mg cohort,5
same,Deaths ⩽30 days from last dose of study treatment (number),[3]; 400-mg cohort,6
same,Deaths >30 days from last dose of study treatment,"[3]; Total, N = 30",11 (37%) n (%)
same,Deaths ⩽30 days from last dose of study treatment,"[3]; Total, N = 30",47%
same,Died (during the study),"[3]; Total, N = 30",25 (83%) n (%)
same,GSK3326595-related AE: decreased platelet count,"[3]; Total, N = 30",27%
same,GSK3326595-related AE: dysgeusia,"[3]; Total, N = 30",23%
same,GSK3326595-related AE: fatigue,"[3]; Total, N = 30",20%
same,GSK3326595-related AE: nausea,"[3]; Total, N = 30",20%
same,GSK3326595-related TEAE with maximum grade of 3 or 4: decreased neutrophil count,"[3]; Total, N = 30",4 (13%) n (%)
same,GSK3326595-related TEAE with maximum grade of 3 or 4: decreased platelet count,"[3]; Total, N = 30",6 (20%) n (%)
same,GSK3326595-related TEAE with maximum grade of 3 or 4: thrombocytopenia,"[3]; Total, N = 30",3 (10%) n (%)
same,GSK3326595-related TEAE: AE leading to study treatment withdrawn,"[3]; Total, N = 30",2 (7) n (%)
same,GSK3326595-related TEAE: Anemia,"[3]; Total, N = 30",3 (10%) n (%) and 3 (10) n (%)
